In ChEMBL document CHEMBL1141808, “Polymethoxylated flavones derived from citrus suppress tumor necrosis factor-alpha expression by human monocytes” (J Nat Prod, 1999):
pIC50: −log10 of the molar value. Calls of active or inactive are those of the source. The calls are words filed in the database; no cut-off is given here.

Assays:
Monocyte [1] = assay: Inhibition of TNFalpha expression in LPS-stimulated human monocytes treated 30 mins before LPS challenge measured after 14 hrs by ELISA; type: functional, cell-based
Method in brief: (§1)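 Human PBMC at 4 × 10^6/mL in DMEM with 30% FCS, glutamine and pen/strep were allowed to adhere for 2 h at 37 °C and 5% CO2. Nonadherent lymphocytes were washed off. Adherent monocytes were preincubated 30 min with graded compound concentrations, then stimulated with LPS. After 14 h, supernatants were assayed by ELISA. Values are percent of compound-free cultures, as means ± SE from three donors.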

[2] = Cytotoxicity against human monocytes assessed as depletion of cellular LDH activity; type: cell-based; set-up: concentration or dose not given beside the values; conditions: monocyte
Method in brief: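 Viability was taken from the LPS-stimulated adherent monocyte cultures after 14 h, lysed in 1% NP40 in PBS. LDH in the lysate was measured in 50 mM sodium pyrophosphate pH 8.9 with 50 mM lactic acid and 4 mg/mL NAD. The rate of NADH formation was read at 340 nm at room temperature. More than 20% depletion was counted as cytotoxic.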

Monocyte [3] = assay: Inhibition of IL10 expression in LPS-stimulated human monocytes treated 30 mins before LPS challenge measured after 14 hrs by ELISA; type: functional, cell-based; method in brief: as §1
Monocyte [4] = assay: Inhibition of MIP1alpha expression in LPS-stimulated human monocytes treated 30 mins before LPS challenge measured after 14 hrs by ELISA; type: functional, cell-based; method in brief: as §1
Monocyte [5] = assay: Inhibition of IL1-beta expression in LPS-stimulated human monocytes at 100 uM treated 30 mins before LPS challenge measured after 14 hrs by ELISA; type: functional
Method in brief: (§2)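 Monocyte cultures were held 14 h in medium alone, with 20 ng/mL LPS alone, or with LPS plus 100 µM compound. IBMX served as reference. TNFα, IL-6, IL-8, IL-10 and MIP-1α were measured in supernatants by ELISA, and IL-1β in cell lysates made with 1% NP40 in PBS. Significance versus LPS alone was set at p < 0.05.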

Monocyte [6] = assay: Inhibition of IL6 expression in LPS-stimulated human monocytes at 100 uM treated 30 mins before LPS challenge measured after 14 hrs by ELISA; type: functional; method in brief: as §2
Monocyte [7] = assay: Inhibition of IL8 expression in LPS-stimulated human monocytes at 100 uM treated 30 mins before LPS challenge measured after 14 hrs by ELISA; type: functional; method in brief: as §2
Monocyte [8] = assay: Inhibition of TNFalpha mRNA expression in LPS-stimulated human monocytes treated 30 mins before LPS challenge measured after 90 mins by RT-PCR; type: functional, cell-based
Method in brief: (§3)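 Elutriated monocytes at 5 × 10^6/mL in complete medium were preincubated 30 min at 37 °C with graded compound concentrations. They were then stimulated with 20 ng/mL LPS for 90 min. Total RNA was isolated with RNAzol. TNFα and IL-1β mRNA were measured by RT-PCR with [α-32P]dCTP, relative to GAPDH.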

Monocyte [9] = assay: Inhibition of IL1-beta mRNA expression in LPS-stimulated human monocytes treated 30 mins before LPS challenge measured after 90 mins by RT-PCR; type: functional, cell-based; method in brief: as §3
[10] = target: T1, Phosphodiesterase 4 (Homo sapiens) (UniProt P27815+Q08499+Q07343+Q08493); assay: Inhibition of PDE4 in human U937 cells assessed as inhibition of cAMP hydrolysis at 2 uM by SPA; type: cell-based; conditions: U-937
Method in brief: (§4)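 PDE, mostly type IV by isoform-inhibitor sensitivity, was semipurified from U937 cells. cAMP hydrolysis was measured by scintillation proximity assay across graded compound concentrations. Rates were expressed as percent of flavonoid-free control, and the concentration giving 50% inhibition was reported.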

[11] = target: T1, Phosphodiesterase 4 (Homo sapiens); assay: Inhibition of PDE4 in human monocytes assessed as elevation of cytosolic cAMP level at 100 uM treated for 30 mins assessed per 10^7 cells by EIA; type: cell-based
Method in brief: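 Elutriated human monocytes at 5 × 10^6/mL in complete medium (30% FCS) were precultured 2 h at 37 °C and 5% CO2. They were then exposed for 30 min to 100 µM flavone or 200 µM IBMX. Cells were lysed in cold 10 mM HEPES pH 7.6 with 1% NP40. cAMP was isolated on SAX columns, eluted with methanol/0.01 M HCl, dried, and quantified by EIA as pmol/10^7 cells.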

Monocyte [12] = assay: Inhibition of TNFalpha expression in LPS-stimulated human monocytes at 100 uM treated 30 mins before LPS challenge measured after 14 hrs by ELISA; type: functional; method in brief: as §2
Monocyte [13] = assay: Inhibition of IL10 expression in LPS-stimulated human monocytes at 100 uM treated 30 mins before LPS challenge measured after 14 hrs by ELISA; type: functional; method in brief: as §2
Monocyte [14] = assay: Inhibition of MIP1alpha expression in LPS-stimulated human monocytes at 100 uM treated 30 mins before LPS challenge measured after 14 hrs by ELISA; type: functional; method in brief: as §2
Monocyte [15] = assay: Increase in IL6 expression in LPS-stimulated human monocytes at 100 uM treated 30 mins before LPS challenge measured after 14 hrs by ELISA; type: functional; method in brief: as §2
[16] = target: T1, Phosphodiesterase 4 (Homo sapiens); assay: Inhibition of PDE4 in human U937 cells assessed as inhibition of cAMP hydrolysis at 11 uM by SPA; type: cell-based; conditions: U-937; method in brief: as §4
[17] = target: T1, Phosphodiesterase 4 (Homo sapiens); assay: Inhibition of PDE4 in human U937 cells assessed as inhibition of cAMP hydrolysis at 16 uM by SPA; type: cell-based; conditions: U-937; method in brief: as §4

Row | Compound | pIC50 (Monocyte [1]) | Activity (Monocyte [1]) | Activity [2] | other results
1 | COc1ccc(-c2cc(=O)c3c(OC)c(OC)c(OC)cc3o2)cc1 | 4.66 | – | – | –
2 | C[C@@H]1O[C@@H](OC[C@H]2O[C@@H](Oc3c(-c4ccc(O)cc4)oc4cc(O[C@@H]5O[C@@H](C)[C@H](O)[C@@H](O)[C@H]5O)cc(O)c4c3=O)[C@H](O)[C@@H](O)[C@@H]2O)[C@H](O)[C@H](O)[C@H]1O | – | inactive | Non-toxic | –
3 | O=c1cc(-c2ccccc2)oc2cc(O)c(O)c(O)c12 [BAICALEIN] | – | inactive | Non-toxic | –
4 | Oc1cc(O)c2c(c1)OC(c1ccc(O)c(O)c1)C(O)C2 (stereo unspecified) | – | inactive | – | –
5 | COc1ccc(-c2cc(=O)c3c(O)c(OC)c(OC)c(OC)c3o2)cc1OC [5-DEMETHYLNOBILETIN] | 5.30 | – | – | –
6 | O=C1CC(c2ccccc2)Oc2ccccc21 (stereo unspecified) [FLAVANONE] | – | inactive | Non-toxic | –
7 | COc1ccc(-c2oc3c(OC)c(OC)c(OC)c(O)c3c(=O)c2OC)cc1OC | 5.00 | – | – | –
8 | O=c1cc(-c2ccccc2)oc2cc(O)ccc12 [7-HYDROXYFLAVONE] | – | inactive | Non-toxic | –
9 | COc1ccc(-c2cc(=O)c3c(O)cc(O)cc3o2)cc1 [ACACETIN] | 4.66 | – | > 20% | –
10 | CC(C)Cn1c(=O)n(C)c(=O)c2nc[nH]c21 [ISOBUTYLMETHYLXANTHINE] | – | – | – | Activity (Monocyte [5]): 99.1 ng/mL; Activity (Monocyte [6]): 79.7 ng/mL; Activity (Monocyte [7]): 335 ng/mL; Activity (Monocyte [12]): 10.9 ng/mL; Activity (Monocyte [13]): 0.651 ng/mL; Activity (Monocyte [14]): 33.2 ng/mL
11 | COc1ccc(-c2cc(=O)c3c(OC)c(OC)c(OC)cc3o2)cc1OC [SINENSETIN] | 5.10 | – | – | –
12 | O=c1c(O)c(-c2ccc(O)c(O)c2)oc2c(O)c(O)cc(O)c12 [GOSSYPETIN] | – | inactive | Non-toxic | –
13 | Oc1cc(O)c2c(c1)O[C@H](c1ccc(O)c(O)c1)[C@@H](O)C2 [CATECHIN] | – | – | Non-toxic | –
14 | COc1ccc([C@@H]2CC(=O)c3c(O)cc(O)cc3O2)cc1O | – | inactive | – | –
15 | O=c1cc(-c2ccccc2)oc2cc(O)cc(O)c12 [CHRYSIN] | – | inactive | Non-toxic | –
16 | O=C1C[C@@H](c2ccc(O)c(O)c2)Oc2cc(O)cc(O)c21 [ERIODICTYOL] | – | inactive | Non-toxic | –
17 | Oc1cc(O)c2c(c1)O[C@H](c1ccc(O)c(O)c1)[C@H](O)C2 [(-)-EPICATECHIN] | – | inactive | Non-toxic | –
18 | COc1ccc(-c2cc(=O)c3c(OC)c(OC)c(OC)c(OC)c3o2)cc1 [TANGERETIN] | 4.52 | – | – | –
19 | O=c1c(O)c(-c2ccc(O)c(O)c2)oc2cc(O)cc(O)c12 [QUERCETIN] | 3.92 | – | > 20% | –
20 | O=c1c(O)c(-c2ccc(O)c(O)c2)oc2cc(O)ccc12 [FISETIN] | – | inactive | Non-toxic | –
21 | O=c1c(O)c(-c2ccccc2)oc2ccccc12 [FLAVONOL] | – | inactive | Non-toxic | –
22 | COc1ccc(-c2cc(=O)c3c(OC)c(OC)c(OC)c(OC)c3o2)cc1OC [NOBILETIN] | 5.00 | – | – | –
23 | O=c1c(O)c(-c2ccccc2)oc2cc(O)cc(O)c12 [GALANGIN] | – | inactive | Non-toxic | –
24 | O=c1c(O)c(-c2cc(O)c(O)c(O)c2)oc2cc(O)cc(O)c12 [MYRICETIN] | – | inactive | Non-toxic | inhibition [17]: 50%; Activity [11]: 3.7 pmol

The next lines start with results.

Row | pIC50 (Monocyte [1]) | Compound | Activity (Monocyte [1]) | Activity [2] | other results
25 | 5.30 | COc1ccc(-c2oc3c(OC)c(OC)c(OC)c(OC)c3c(=O)c2OC)cc1OC [3,5,6,7,8,3',4'-HEPTAMETHOXYFLAVONE] | – | – | pIC50 (Monocyte [3]): 4.91; pIC50 (Monocyte [4]): 5.14; Activity (Monocyte [5]): inactive; Activity (Monocyte [5]; record 2): 62.9 ng/mL; Activity (Monocyte [6]): inactive; Activity (Monocyte [6]; record 2): 90 ng/mL; Activity (Monocyte [7]): inactive; Activity (Monocyte [7]; record 2): 307 ng/mL; Activity (Monocyte [8]): Active; Activity (Monocyte [9]): inactive; inhibition [10]: 50%; Activity [11]: 5.7 pmol; Activity (Monocyte [12]): 9.7 ng/mL; Activity (Monocyte [13]): 0.269 ng/mL; Activity (Monocyte [14]): 49.2 ng/mL; Activity (Monocyte [15]): 30%
26 | 4.70 | O=c1c(O)c(-c2ccc(O)cc2)oc2cc(O)cc(O)c12 [KAEMPFEROL] | – | > 20% | –
27 | 4.33 | COc1c(-c2ccc(O)c(O)c2)oc2cc(O)cc(O)c2c1=O [3-O-METHYLQUERCETIN] | – | – | –
28 | 4.66 | COc1cc(O)c2c(=O)c(O)c(-c3ccc(O)c(O)c3)oc2c1 [RHAMNETIN] | – | > 20% | –
29 | < 3.70 | COc1ccc([C@@H]2CC(=O)c3c(O)cc(O[C@@H]4O[C@H](CO[C@@H]5O[C@@H](C)[C@H](O)[C@@H](O)[C@H]5O)[C@@H](O)[C@H](O)[C@H]4O)cc3O2)cc1O [HESPERIDIN] | – | Non-toxic | –
30 | 4.66 | COc1cc(-c2cc(=O)c3c(O)cc(O)cc3o2)ccc1O [CHRYSOERIOL] | – | – | –
31 | 3.78 | O=c1cc(-c2ccccc2)oc2ccccc12 [FLAVONE] | – | – | inhibition [16]: 50%; Activity [11]: 3.6 pmol
32 | 4.17 | COc1cc(-c2oc3c(OC)c(O)cc(O)c3c(=O)c2O)ccc1O [LIMOCITRIN] | – | > 20% | –
33 | < 3.70 | C[C@@H]1O[C@@H](O[C@H]2[C@H](Oc3cc(O)c4c(c3)O[C@H](c3ccc(O)cc3)CC4=O)O[C@H](CO)[C@@H](O)[C@@H]2O)[C@H](O)[C@H](O)[C@H]1O [NARINGIN] | – | Non-toxic | –
34 | < 3.70 | COc1ccc(-c2cc(=O)c3c(O)cc(O[C@@H]4O[C@H](CO[C@@H]5O[C@@H](C)[C@H](O)[C@@H](O)[C@H]5O)[C@@H](O)[C@H](O)[C@H]4O)cc3o2)cc1O [DIOSMIN] | – | Non-toxic | –
35 | 4.70 | COc1cc(-c2cc(=O)c3c(OC)c(OC)c(OC)cc3o2)cc(OC)c1OC | – | – | –
36 | < 3.70 | C[C@@H]1O[C@@H](OC[C@H]2O[C@@H](Oc3cc(O)c4c(c3)O[C@H](c3ccc(O)cc3)CC4=O)[C@H](O)[C@@H](O)[C@@H]2O)[C@H](O)[C@H](O)[C@H]1O [NARIRUTIN] | – | Non-toxic | –
37 | 4.80 | COc1ccc(-c2cc(=O)c3c(OC)cc(OC)c(OC)c3o2)cc1OC | – | – | –
38 | 4.70 | O=c1cc(-c2ccc(O)cc2)oc2cc(O)cc(O)c12 [APIGENIN] | – | > 20% | –
39 | 4.60 | COc1ccc(-c2cc(=O)c3c(OC)c(OC)ccc3o2)cc1OC | – | – | –
